This is an account of results in ChEMBL document CHEMBL3593179, “Benzoic acid derivatives with improved antifungal activity: Design, synthesis, structure-activity relationship (SAR) and CYP53 docking studies” (2015).

Active and inactive are the calls of the source. The rule behind the calls is not given here.

The first assay concerns Aspergillus niger. Nature of the assay: Antifungal activity against Aspergillus niger N402 cspA1 at 100 uM by growth based assay. It counts as functional. Put shortly:
(§1)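 Mycelial discs cut from 5-day-old cultures were placed centrally on MEA (Blakeslee's formula) agar plates containing inhibitor at 0.1 mM final concentration or solvent control. Plates were incubated at 28°C and growth was scored daily. Radial growth rate (RGR) and initial growth inhibition (IGI) were derived and expressed as percent of the matching solvent control. Each compound was tested in triplicate.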
For the compound `O=C(O)c1ccc(-c2ccc(Cl)c(F)c2)cc1`, at 100 µM the inhibition was 30%. Consider `O=C(O)c1ccc(-c2cccc(F)c2)cc1`, for which the inhibition entry was “Active”.

For the compound `O=C(O)c1ccc(-n2cccc2)cc1`, the inhibition entry is “Active”.

`O=C(O)c1ccc(-c2ccc(Cl)c(Cl)c2)cc1`: the inhibition result was “inactive”. Turning to `O=C(O)c1ccc(-c2cc(F)c(F)cc2F)cc1`, the inhibition result was “Active”. On the same count and under the same terms, for `O=C(O)c1ccc(N2CCCC2)cc1Cl` the value was “Active”; for `O=C(O)c1ccc(-c2ccc(F)cc2)cc1`, “Active”; for `O=C(O)c1ccc(-c2cccs2)cc1`, “Active”. As for `O=C(O)c1ccc(-c2ccc(Cl)cc2)cc1`, the inhibition entry is “inactive”.

Another assay deals with Curvularia lunata. Nature of the assay: Antifungal activity against Cochliobolus lunatus strain MUCL 38696 at 100 uM by growth based assay. It counts as functional, organism-based. Put shortly:
as §1
In the case of `Cc1cc(C=O)c(C)n1-c1ccc(C(=O)O)cc1`, the inhibition entry was “inactive”. Take `Cc1cc(C(=O)O)ccc1-n1c(C)ccc1C`: the inhibition entry is “inactive”. Regarding `Cc1ccc(C)n1-c1ccc(C(=O)O)cc1`, the inhibition entry is “inactive”. As to `O=C(O)c1ccc(F)cc1`, the inhibition entry was “inactive”. `Cc1cc(C)n(-c2ccc(S(=O)(=O)O)cc2)n1`: the inhibition result is “inactive”. Regarding `O=C(O)c1ccc2ccccc2c1`, the inhibition entry was “inactive”. Turning to `O=C(O)c1ccc(-c2ccc(Cl)c(F)c2)cc1`, the inhibition result was “Active”. For `O=C(O)c1ccc(-c2cccc(F)c2)cc1`, the inhibition entry was “Active”. For `O=S(=O)(O)c1cc[n+](-c2ccc(Cl)cc2)cc1`, the inhibition entry was “inactive”. In the case of `Cc1cc(C)n(-c2ccc(C(=O)O)cc2)n1`, the inhibition result was “inactive”.

Turning to `O=C(O)c1ccc(-n2cccc2)cc1`, the inhibition result was “Active”. With `O=C(O)c1ccc(N2CCCC2=O)cc1`, the inhibition entry is “inactive”. Same read-out and setting: for `O=C(O)c1ccc(N2CCCC2)cc1` the value was “inactive”; for `O=C(O)c1ccc(C(=O)O)cc1`, “inactive”.

For `O=C(O)c1ncc(N2CCCC2)cc1Cl`, the inhibition result is “inactive”. In the case of `CC1CCN(c2ccc(C(=O)O)cc2)CC1`, the inhibition result is “Active”.

With `O=C(O)c1ccc(-c2cc(F)c(F)cc2F)cc1`, the inhibition result was “Active”. As to `O=C(O)c1ccc(N2CCCC2)cc1Cl`, the inhibition result is “inactive”. Turning to `O=C(O)c1ccc(-c2ccc(F)cc2)cc1`, the inhibition entry was “Active”. For `O=C(O)c1ccc(C2CCCCC2)cc1`, the inhibition result is “inactive”. Take `O=C(O)c1ccc(-c2ccsc2)cc1`: the inhibition entry is “Active”. On the same count and under the same terms, with `O=C(O)c1ccc(-c2ccc(C(=O)O)cc2)cc1` the entry was “inactive”; with `Cc1ccn(-c2ccc(C(=O)O)c(Cl)c2)n1`, “inactive”; with `O=C(O)c1ccc(N2CCCC2)nc1`, “inactive”. With `O=C(O)c1ccc(N2CCCCC2)cc1Cl`, the inhibition result is “inactive”. On the same count and under the same terms, with `CC(=O)c1cc(C)n(-c2ccc(C(=O)O)cc2)c1C` the entry was “inactive”. Turning to `O=C(O)c1ccc(CN2CCCC2)cc1`, the inhibition entry was “inactive”. As to `Cn1ccc(-c2ccc(C(=O)O)cc2)n1`, the inhibition entry was “inactive”. Turning to `O=C(O)c1ccc(-c2cccs2)cc1`, the inhibition entry is “Active”.

A further assay deals with Pleurotus ostreatus. Briefly: Antifungal activity against Pleurotus ostreatus Plo5 at 100 uM by growth based assay. The class given is functional. Put shortly: as §1
With `O=C(O)c1ccc(-c2ccc(Cl)c(F)c2)cc1`, the inhibition at 100 µM worked out at 75%. On to `O=C(O)c1ccc(-n2cccc2)cc1`, for which the inhibition entry is “inactive”. Regarding `Cc1cc(C(=O)O)ccc1-n1cccc1`, the inhibition result was “inactive”.

With `O=C(O)c1ccc(-c2ccc(F)cc2)cc1`, the inhibition at 100 µM came out at 75%.

Consider `O=C(O)c1ccc(-c2ccsc2)cc1`, for which 100 µM produced 75% inhibition.

In the case of `O=C(O)c1ccc(-c2cccs2)cc1`, the inhibition entry is “Active”.

What is called inhibition is the drop in the measured response relative to a control, in per cent.
